# Assay results as given in publication PMC6923798 (Bioorganic chemistry, 2018).
# Where two headings read alike, the source gives them in different places.
# Legend:
# Jurkat = assay: MTT anti-proliferative assay; assay type: cell-based, human; settings: read-out: IC50 ± SD, Jurkat
# [1] = system: full NCI panel of 60 cell lines; assay: NCI in vitro one dose anticancer assay; assay type: cell-based, human; settings: 48 h; for inhibition at 10 µM: Homo sapiens, 60 cell, read-out: Mean growth inhibition %
# Procedure, shortened: (§1)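 NCI protocol. Test compound added once at 10−5 M to ~60 human tumour lines from nine subpanels. Incubated 48 h at 37 °C, 5% CO2, 95% air, 100% relative humidity. Endpoint by sulforhodamine B protein staining with spectrophotometric absorbance. Growth of treated cells reported as percent of untreated cells.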
# c-Src = c-Src (Homo sapiens, UniProt P12931); assay: Src kinase assay; assay type: biochemical
# STAT3 = STAT3 activation assay; assay type: cell-based, human; settings: K-562 cells, 10 μM, 24 h, nuclear extracts
# Procedure, shortened: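 K562 cells seeded overnight in 10 cm plates, then given vehicle, test compound (10 μM) or WP1066 (positive control) for 24 h. Nuclear fractions extracted by kit. STAT3 activation measured in nuclear extracts by TransAM STAT3 ELISA per manufacturer. Mean ± SD of three independent experiments, each in triplicate.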
# IL-6 = IL-6 ELISA in K-562 cells; assay type: cell-based, human; settings: Homo sapiens, K562, 24 h, read-out: IL-6 protein levels (% of control)
# Procedure, shortened: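 K-562 cells exposed 24 h to vehicle (DMSO), test compound at 10 μM or dexamethasone (positive control). IL-6 secreted into cell-free supernatant quantified by human IL-6 ELISA kit. Expressed as % of vehicle control, mean ± SD of three independent experiments, each in triplicate. Time course: in 12-well plates, medium changed when compound (10 μM) added, and media sampled at 0, 1, 4, 8, 12, 24, 48 h.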
# K-562 cell line = assay: NCI in vitro one dose anticancer assay; assay type: cell-based; settings: Homo sapiens, K562, 48 h, read-out: % growth inhibition
# Procedure, shortened: as §1
# KG-1a = assay: MTT anti-proliferative assay; assay type: cell-based, human; settings: read-out: IC50 ± SD, KG-1a
# K-562 = assay: MTT anti-proliferative assay; assay type: cell-based, human; settings: read-out: IC50 ± SD, K-562
# EGFR = EGFR (Homo sapiens, UniProt P00533); assay: EGFR kinase assay; assay type: biochemical
# SR cell line = assay: NCI in vitro one dose anticancer assay; assay type: cell-based; settings: Homo sapiens, 48 h, read-out: % growth inhibition
# Procedure, shortened: as §1
# RPMI-8226 cell line = assay: NCI in vitro one dose anticancer assay; assay type: cell-based; settings: Homo sapiens, RPMI-8226, 48 h, read-out: % growth inhibition
# Procedure, shortened: as §1
# MOLT-4 cell line = assay: NCI in vitro one dose anticancer assay; assay type: cell-based; settings: Homo sapiens, MOLT-4, 48 h, read-out: % growth inhibition
# Procedure, shortened: as §1
# Sequence of EGFR (P00533 25-1210): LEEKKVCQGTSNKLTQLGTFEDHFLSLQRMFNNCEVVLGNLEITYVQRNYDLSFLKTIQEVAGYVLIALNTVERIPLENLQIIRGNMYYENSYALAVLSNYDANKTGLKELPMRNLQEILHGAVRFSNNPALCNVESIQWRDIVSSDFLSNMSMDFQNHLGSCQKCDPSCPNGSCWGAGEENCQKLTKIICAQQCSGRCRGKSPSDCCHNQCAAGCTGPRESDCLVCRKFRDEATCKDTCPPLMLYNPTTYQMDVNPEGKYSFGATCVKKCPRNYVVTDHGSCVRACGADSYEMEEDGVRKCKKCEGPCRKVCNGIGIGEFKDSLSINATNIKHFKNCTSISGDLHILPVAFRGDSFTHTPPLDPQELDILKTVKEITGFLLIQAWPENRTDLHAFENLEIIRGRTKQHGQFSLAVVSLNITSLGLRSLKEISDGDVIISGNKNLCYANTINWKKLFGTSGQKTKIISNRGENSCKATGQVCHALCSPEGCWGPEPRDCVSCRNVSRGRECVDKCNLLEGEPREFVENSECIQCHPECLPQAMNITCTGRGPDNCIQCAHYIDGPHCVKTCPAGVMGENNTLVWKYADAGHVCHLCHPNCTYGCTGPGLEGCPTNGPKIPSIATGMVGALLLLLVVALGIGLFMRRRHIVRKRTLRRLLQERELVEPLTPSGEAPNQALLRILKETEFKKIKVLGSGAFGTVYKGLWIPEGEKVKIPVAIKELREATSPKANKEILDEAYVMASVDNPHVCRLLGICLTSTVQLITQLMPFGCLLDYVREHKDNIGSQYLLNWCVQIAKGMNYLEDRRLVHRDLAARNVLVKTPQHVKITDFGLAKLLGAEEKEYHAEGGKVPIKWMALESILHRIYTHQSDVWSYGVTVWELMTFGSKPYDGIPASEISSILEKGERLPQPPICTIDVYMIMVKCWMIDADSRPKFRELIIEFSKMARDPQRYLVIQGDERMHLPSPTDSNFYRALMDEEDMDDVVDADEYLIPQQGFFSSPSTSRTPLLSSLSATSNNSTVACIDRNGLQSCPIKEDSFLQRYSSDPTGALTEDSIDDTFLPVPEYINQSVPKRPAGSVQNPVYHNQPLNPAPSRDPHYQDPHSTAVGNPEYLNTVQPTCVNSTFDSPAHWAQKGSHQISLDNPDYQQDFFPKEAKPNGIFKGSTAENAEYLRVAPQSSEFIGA
# Sequence of c-Src (P12931 whole entry): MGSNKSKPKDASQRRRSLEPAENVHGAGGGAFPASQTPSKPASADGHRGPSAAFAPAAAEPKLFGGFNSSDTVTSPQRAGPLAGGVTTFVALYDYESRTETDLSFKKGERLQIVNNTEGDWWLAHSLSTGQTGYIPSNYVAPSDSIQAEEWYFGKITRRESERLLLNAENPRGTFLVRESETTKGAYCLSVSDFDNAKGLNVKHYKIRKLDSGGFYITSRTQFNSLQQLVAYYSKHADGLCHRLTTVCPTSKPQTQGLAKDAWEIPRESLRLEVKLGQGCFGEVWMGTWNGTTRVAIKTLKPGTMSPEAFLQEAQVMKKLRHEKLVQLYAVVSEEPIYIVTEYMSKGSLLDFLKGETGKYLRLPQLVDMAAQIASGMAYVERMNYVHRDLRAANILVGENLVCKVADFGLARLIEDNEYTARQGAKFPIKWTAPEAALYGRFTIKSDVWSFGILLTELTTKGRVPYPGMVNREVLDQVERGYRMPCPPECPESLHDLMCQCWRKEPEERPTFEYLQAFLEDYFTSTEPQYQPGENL
Compound,"IC50 (Jurkat; Homo sapiens, Jurkat, 24 h)",inhibition at 10 µM [1],IC50 (c-Src),inhibition of STAT3 activation (STAT3),activity at 10 µM (IL-6),inhibition at 10 µM (K-562 cell line),"IC50 (KG-1a; Homo sapiens, KG-1a, 24 h)","IC50 (K-562; Homo sapiens, K562, 24 h)",IC50 (EGFR),inhibition at 10 µM (SR cell line),inhibition at 10 µM (RPMI-8226 cell line),"IC50 (Jurkat; MTT, 24 h treatment)","Mean growth inhibition % ([1]; 10 μM, SRB, mean over NCI 60 cell line panel)","IC50 (c-Src; read-out: Src (IC50 μM), PGT substrate, ATP 50 μM)","IC50 (KG-1a; MTT, 24 h treatment)","IC50 (K-562; MTT, 24 h treatment)","IC50 (EGFR; read-out: EGFR (IC50 μM), PGT substrate, ATP 50 μM)",inhibition at 10 µM (MOLT-4 cell line)
"COc1ccc(-c2nnc(SCC(=O)Nc3ccc(C(=O)C=Cc4cc(OC)c(OC)c(OC)c4)cc3)o2)cc1 [Compound 8n, 2-(5-(4-Methoxyphenyl)-1,3,4-oxadiazol-2-ylthio)-N-(4-(3-(3,4,5-tri-methoxyphenyl)acryloyl)phenyl)acetamide]",13.15 ± 0.08 µM,27.3%,6.24 ± 0.86 µM,most effective,20 to 23%,35.8 to 152%,16 ± 0.96 µM,10.2 ± 0.94 µM,2.35 ± 0.95 µM,32.9 to 160%,–,–,–,–,–,–,–,–
"COc1ccc(-c2nnc(SCC(=O)Nc3ccc(C(=O)C=Cc4cc(OC)c(OC)c(OC)c4)cc3)o2)cc1OC [Compound 8s, 2-((5-(3,4-Dimethoxyphenyl)-1,3,4-oxadiazol-2-yl)thio)-N-(4-(3-(3,4,5-trimethoxyphenyl)acryloyl)phenyl)acetamide]",25.1 ± 0.45 µM,–,15.3 ± 1.25 µM,moderate activities,30 to 75%,35.8 to 152%,32.1 ± 0.64 µM,15.1 ± 0.25 µM,12.3 ± 0.8 µM,32.9 to 160%,31.3 to 144%,–,–,–,–,–,–,–
"O=C(CSc1nnc(-c2ccccc2)o1)Nc1ccc(C(=O)C=Cc2ccccc2)cc1 [Compound 8a, N-(4-(3-Phenyl)acryloyl)phenyl-2-((5-phenyl-1,3,4-oxadiazol-2-yl)thio)-acetamide]",–,–,–,most effective,–,–,–,–,–,–,–,8.47 ± 1.03 µM,37.77%,4.5 ± 1.2 µM,8.85 ± 0.22 µM,7.21 ± 0.35 µM,1.23 ± 0.25 µM,–
"COc1ccc(-c2nnc(SCC(=O)Nc3ccc(C(=O)C=Cc4ccc(Cl)cc4)cc3)o2)cc1OC [Compound 8p, N-(4-(3-(4-chlorophenyl)acryloyl)phenyl)-2-((5-(3,4-dimethoxyphenyl)-1,3,4-oxadiazol-2-yl)thio)acetamide]",17.2 ± 0.79 µM,28.2%,13.7 ± 0.89 µM,moderate activities,30 to 75%,–,22.5 ± 1.07 µM,16.1 ± 1.08 µM,13.3 ± 0.65 µM,32.9 to 160%,31.3 to 144%,–,–,–,–,–,–,31.9 to 108%
